In ChEMBL document CHEMBL1131634, “Axially chiral N-benzyl-N,7-dimethyl-5-phenyl-1, 7-naphthyridine-6-carboxamide derivatives as tachykinin NK1 receptor antagonists: determination of the absolute stereochemical requirements” (J Med Chem, 1998) one finds IC50, ED50 and inhibition in vivo data, which are given here for six compounds.

Structures are written as SMILES.

Test [1] concerns the target Substance-P receptor (Homo sapiens, UniProt P25103). Put plainly: Binding affinity at Tachykinin receptor 1 by measuring its ability to inhibit [125I]BH-SP binding in human IM-9 cells (Lymphoblast cells). The format is cell-based.
For test [2], the system named is Cavia porcellus. Put plainly: In vivo inhibition of capsaicin-induced plasma extravasation in guinea pig trachea on intravenous administration. The format is functional. Put shortly: (§1)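 Guinea pigs received compound iv or po before capsaicin challenge, and tracheal plasma extravasation was measured. ID50 was derived from 5–8 animals per dose and reported with 95% confidence limits.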

The test system of test [3] is Cavia porcellus. Put plainly: In vivo inhibition of capsaicin-induced plasma extravasation in guinea pig trachea on peroral administration. The settings on record: po. The format is functional. Put shortly:
as §1

Test [4] has as its system Cavia porcellus. Briefly: In vivo inhibition (percentage) of capsaicin-induced plasma extravasation in guinea pig trachea on intravenous administration at 1.0 mg/kg. The format is functional. Put shortly:
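Guinea pigs were given a single iv dose of 1.0 mg/kg. Capsaicin-induced tracheal plasma extravasation was then measured, with percent inhibition reported (n = 5 or 6).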

Chain of Substance-P receptor (P25103 whole entry): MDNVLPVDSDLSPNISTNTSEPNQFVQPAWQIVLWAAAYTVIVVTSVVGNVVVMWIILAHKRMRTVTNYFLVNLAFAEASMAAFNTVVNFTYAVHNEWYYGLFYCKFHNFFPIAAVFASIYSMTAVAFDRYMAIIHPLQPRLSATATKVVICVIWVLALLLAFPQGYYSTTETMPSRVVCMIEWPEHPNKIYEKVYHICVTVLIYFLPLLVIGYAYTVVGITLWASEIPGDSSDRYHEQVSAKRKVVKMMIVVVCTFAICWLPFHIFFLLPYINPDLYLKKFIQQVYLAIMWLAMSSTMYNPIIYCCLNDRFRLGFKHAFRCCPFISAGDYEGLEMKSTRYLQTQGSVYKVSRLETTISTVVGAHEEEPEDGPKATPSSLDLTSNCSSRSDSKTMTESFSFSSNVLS

In the case of `Cc1ccc(-c2c(C(=O)N(C)[C@H](C)c3ccccc3)n(C)c(=O)c3ncccc23)cc1`, in test [1], the IC50 (commonly the concentration at which inhibition is half-maximal) stood at 130 nM.
`Cc1ccc(-c2c(C(=O)N(C)[C@@H](C)c3cc(C(F)(F)F)cc(C(F)(F)F)c3)n(C)c(=O)c3ncccc23)cc1` (stereo in doubt; 3a-A) [7-METHYL-8-OXO-5-P-TOLYL-7,8-DIHYDRO-[1,7]NAPHTHYRIDINE-6-CARBOXYLIC ACID (S)-[(S)-1-(3,5-BIS-TRIFLUOROMETHYL-PHENYL)-ETHYL]-METHYL-AMIDE (ENANTIOMERIC MIX)]: the 50% effective dose (ED50) – broadly, the midpoint of the dose-response relation – in test [2] came to 0.0093 mg/kg; in test [3] it was 0.0677 mg/kg. The 50% inhibitory concentration (IC50) in test [1] is 0.8 nM.
`Cc1ccc(-c2c(C(=O)N(C)[C@@H](C)c3cc(C(F)(F)F)cc(C(F)(F)F)c3)n(C)c(=O)c3ncccc23)cc1` (stereo in doubt; 3a-B) [7-METHYL-8-OXO-5-P-TOLYL-7,8-DIHYDRO-[1,7]NAPHTHYRIDINE-6-CARBOXYLIC ACID (S)-[(S)-1-(3,5-BIS-TRIFLUOROMETHYL-PHENYL)-ETHYL]-METHYL-AMIDE (ENANTIOMERIC MIX)]: testing at 1 mg/kg in test [4] gave an inhibition in vivo of 61.8%. This compound registered an IC50 in test [1] of 44 nM.
`Cc1ccc(-c2c(C(=O)N(C)[C@H](C)c3cc(C(F)(F)F)cc(C(F)(F)F)c3)n(C)c(=O)c3ncccc23)cc1` (stereo in doubt; 3b-A) [7-METHYL-8-OXO-5-P-TOLYL-7,8-DIHYDRO-[1,7]NAPHTHYRIDINE-6-CARBOXYLIC ACID (S)-[(R)-1-(3,5-BIS-TRIFLUOROMETHYL-PHENYL)-ETHYL]-METHYL-AMIDE (ENANTIOMERIC MIX)] registered a median effective dose (ED50) in test [2] of 0.412 mg/kg. The same compound gave an IC50 in test [1] of 19 nM.
For the compound `Cc1ccc(-c2c(C(=O)N(C)[C@H](C)c3cc(C(F)(F)F)cc(C(F)(F)F)c3)n(C)c(=O)c3ncccc23)cc1` (stereo in doubt; 3b-B) [7-METHYL-8-OXO-5-P-TOLYL-7,8-DIHYDRO-[1,7]NAPHTHYRIDINE-6-CARBOXYLIC ACID (S)-[(R)-1-(3,5-BIS-TRIFLUOROMETHYL-PHENYL)-ETHYL]-METHYL-AMIDE (ENANTIOMERIC MIX)], testing at 1 mg/kg in test [4] gave an inhibition in vivo of 6.9%. Moreover, the IC50 in test [1] was 620 nM.
As for `Cc1ccc(-c2c(C(=O)N(C)Cc3cc(C(F)(F)F)cc(C(F)(F)F)c3)n(C)c(=O)c3ncccc23)cc1` [7-METHYL-8-OXO-5-P-TOLYL-7,8-DIHYDRO-[1,7]NAPHTHYRIDINE-6-CARBOXYLIC ACID (3,5-BIS-TRIFLUOROMETHYL-BENZYL)-METHYL-AMIDE (STRUCTURAL MIX)], the median effective dose (ED50) in test [3] was 0.11 mg/kg.
